{"source": "ChEMBL document CHEMBL4715798", "about": "“Structure-Based Optimization of Multifunctional Agonists for Opioid and Neuropeptide FF Receptors with Potent Nontolerance Forming Analgesic Activities” (J Med Chem, 2016)", "key": {"Mu-type opioid receptor [1]": {"biological_target": "T1, Mu-type opioid receptor (Homo sapiens, UniProt P35372)", "assay": "Agonist activity at mu opioid receptor (unknown origin) expressed in HEK293-A cells assessed as reduction in forskolin-induced cAMP accumulation incubated for 30 mins by competition PKA binding assay relative to Tyr-D-Ala-Gly-Phe-Gln-Pro-Gln-Arg-Phe-NH2", "format": "functional, cell-based", "conditions": "filed as agonist", "in_short": "(§1)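 cAMP functional read-out in transfected cells. Log EC50 ± standard error was obtained by nonlinear regression of data from at least three independent experiments run in duplicate.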"}, "[2]": {"biological_target": "Kappa-type opioid receptor (Homo sapiens, UniProt P41145)", "assay": "Agonist activity at kappa opioid receptor (unknown origin) expressed in HEK293-A cells assessed as reduction in forskolin-induced cAMP accumulation incubated for 30 mins by competition PKA binding assay", "format": "functional, cell-based", "in_short": "as §1"}, "[3]": {"biological_target": "T2, Neuropeptide FF receptor 2 (Homo sapiens, UniProt Q9Y5X5)", "assay": "Agonist activity at NPFFR2 (unknown origin) expressed in HEK293-A cells assessed as reduction in forskolin-induced cAMP accumulation incubated for 30 mins by competition PKA binding assay", "format": "functional, cell-based", "conditions": "read-out: EC50", "in_short": "as §1"}, "[4]": {"biological_target": "T3, Neuropeptide FF receptor 1 (Homo sapiens, UniProt Q9GZQ6)", "assay": "Agonist activity at NPFFR1 (unknown origin) expressed in HEK293-A cells assessed as reduction in forskolin-induced cAMP accumulation incubated for 30 mins by competition PKA binding assay", "format": "functional, cell-based", "conditions": "read-out: EC50", "in_short": "as §1"}, "Mus musculus [5]": {"tested_on": "Mus musculus", "assay": "Antinociceptive activity in mouse dosed repeated icv injections for 6 days by radiant heat tail-flick test", "format": "functional", "conditions": "time 6 day", "in_short": "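Mice received the same icv dose once daily for 6 days in the radiant heat tail-flick test. Tolerance was judged by comparing the antinociceptive response on day 1 with day 6. Values are mean ± SEM.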"}, "[6]": {"biological_target": "T4, Delta-type opioid receptor (Homo sapiens, UniProt P41143)", "assay": "Agonist activity at delta opioid receptor (unknown origin) expressed in HEK293-A cells assessed as reduction in forskolin-induced cAMP accumulation incubated for 30 mins by competition PKA binding assay relative to Tyr-D-Ala-Gly-Phe-Gln-Pro-Gln-Arg-Phe-NH2", "format": "functional, cell-based", "conditions": "filed as agonist", "in_short": "as §1"}, "[7]": {"biological_target": "T3, Neuropeptide FF receptor 1", "assay": "Agonist activity at NPFFR1 (unknown origin) expressed in HEK293-A cells assessed as reduction in forskolin-induced cAMP accumulation incubated for 30 mins by competition PKA binding assay relative to Tyr-D-Ala-Gly-Phe-Gln-Pro-Gln-Arg-Phe-NH2", "format": "functional, cell-based", "conditions": "filed as agonist", "in_short": "as §1"}, "Mus musculus [8]": {"tested_on": "Mus musculus", "assay": "Antinociceptive activity in icv dosed mouse assessed as inhibition of phase I flinching behaviors by formalin-induced nociceptive behavioral test", "format": "functional"}, "Mus musculus [9]": {"tested_on": "Mus musculus", "assay": "Antinociceptive activity in mouse assessed as time for peak antinociceptive effect dosed repeated icv injections for 6 days by radiant heat tail-flick test", "format": "functional", "conditions": "time 6 day"}, "Mu-type opioid receptor [10]": {"biological_target": "T1, Mu-type opioid receptor", "assay": "Agonist activity at mu opioid receptor (unknown origin) expressed in HEK293-A cells assessed as reduction in forskolin-induced cAMP accumulation incubated for 30 mins by competition PKA binding assay", "format": "functional, cell-based", "conditions": "read-out: EC50", "in_short": "as §1"}, "Mus musculus [11]": {"tested_on": "Mus musculus", "assay": "Antinociceptive activity in mouse at 50 pmol, […] pre-treated with 10 nmol, icv nonselective NPFF receptor antagonist RF9 by radiant heat tail-flick test", "format": "functional, organism-based"}, "Mus musculus [12]": {"tested_on": "Mus musculus", "assay": "Antinociceptive activity in icv dosed mouse assessed as inhibition of phase II flinching behaviors by formalin-induced nociceptive behavioral test", "format": "functional"}, "[13]": {"biological_target": "T2, Neuropeptide FF receptor 2", "assay": "Agonist activity at NPFFR2 (unknown origin) expressed in HEK293-A cells assessed as reduction in forskolin-induced cAMP accumulation incubated for 30 mins by competition PKA binding assay relative to Tyr-D-Ala-Gly-Phe-Gln-Pro-Gln-Arg-Phe-NH2", "format": "functional, cell-based", "conditions": "filed as agonist", "in_short": "as §1"}, "Mus musculus [14]": {"tested_on": "Mus musculus", "assay": "Antinociceptive activity in mouse assessed as development of tolerance dosed repeated icv injections for 6 days by radiant heat tail-flick test", "format": "functional, organism-based", "conditions": "time 6.0 day", "in_short": "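Tail-flick test in mice. Peptide was given icv once daily for 6 days at a fixed dose. Antinociceptive responses to the same dose on day 1 and day 6 were compared to judge tolerance. Values are mean ± SEM.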"}, "Mus musculus [15]": {"tested_on": "Mus musculus", "assay": "Antinociceptive activity in icv dosed mouse model of CFA-induced chronic inflammatory pain assessed as reduction in tactile hyperalgesia measured after 15 to 90 mins post dose", "format": "functional", "conditions": "time 15-90 min"}, "Mus musculus [16]": {"tested_on": "Mus musculus", "assay": "Antinociceptive activity in ip dosed mouse by radiant heat tail-flick test", "format": "functional"}, "[17]": {"biological_target": "T4, Delta-type opioid receptor", "assay": "Agonist activity at delta opioid receptor (unknown origin) expressed in HEK293-A cells assessed as reduction in forskolin-induced cAMP accumulation incubated for 30 mins by competition PKA binding assay", "format": "functional, cell-based", "in_short": "as §1"}, "[18]": {"assay": "Half life in mouse brain membrane homogenate at 10 uM by HPLC analysis", "format": "ADME, cell membranes"}, "Mus musculus [19]": {"tested_on": "Mus musculus", "assay": "Antinociceptive activity in mouse at 50 pmol, […] pre-treated with 10 nmol, icv mu opioid receptor antagonist beta-funaltrexamine 4 hrs prior to test compound dosing by radiant heat tail-flick test", "format": "functional, organism-based"}, "Mus musculus [20]": {"tested_on": "Mus musculus", "assay": "Antinociceptive activity in mouse model of CFA-induced chronic inflammatory pain assessed as reduction in tactile hyperalgesia at 30 pmol, icv dosed once daily for 6 days", "format": "functional, organism-based", "conditions": "time 6.0 day"}, "[21]": {"assay": "Toxicity in mouse assessed as latency to fall off the rod at 30 mg/kg, ip measured after 10 to 30 mins by rotarod test", "format": "organism-based", "conditions": "in vivo, time 10-30 min"}, "Mus musculus [22]": {"tested_on": "Mus musculus", "assay": "Antinociceptive activity in mouse at 50 pmol, […] pre-treated with 5 nmol, icv opioid receptor antagonist naloxone 10 mins prior to test compound dosing by radiant heat tail-flick test", "format": "functional, organism-based"}, "Mus musculus [23]": {"tested_on": "Mus musculus", "assay": "Antinociceptive activity in mouse assessed as time duration of antinociceptive effect dosed repeated icv injections for 6 days by radiant heat tail-flick test", "format": "functional", "conditions": "time 6 day"}, "[24]": {"assay": "Toxicity in mouse assessed as latency to fall off the rod at 200 pmol, icv measured after 10 to 30 mins by rotarod test", "conditions": "in vivo, icv_or_intrathecal, time 10-30 min"}, "Mus musculus [25]": {"tested_on": "Mus musculus", "assay": "Antinociceptive activity in mouse at 50 pmol, […] pre-treated with 10 nmol, icv delta opioid receptor antagonist naltrindole 20 mins prior to test compound dosing by radiant heat tail-flick test", "format": "functional, organism-based"}, "Mus musculus [26]": {"tested_on": "Mus musculus", "assay": "Antinociceptive activity in mouse at 50 pmol, […] pre-treated with 10 nmol, icv kappa opioid receptor antagonist nor-binaltorphimine 30 mins prior to test compound dosing by radiant heat tail-flick test", "format": "functional, organism-based"}}, "note": "Activity calls are given as the source filed them. The rule behind the calls is not given here. Non-standard residues stand in square brackets, D forms with d. Residues, ends and D or L forms follow the SMILES beside them. NMeF = CN[C@@H](Cc1ccccc1)C(=O)O", "data": [{"smiles": "C[C@@H](NC(=O)[C@@H](N)Cc1ccc(O)cc1)C(=O)NCC(=O)N(C)[C@@H](Cc1ccccc1)C(=O)NCC(=O)N1CCC[C@H]1C(=O)N[C@@H](CCC(N)=O)C(=O)N[C@@H](CCCNC(=N)N)C(=O)N[C@@H](Cc1ccccc1)C(N)=O", "note": "(H-Y[dA]G[NMeF]GPQRF-NH2)", "values": [{"measurement": "Emax", "setting": "Mu-type opioid receptor [1]", "value": 81.6, "unit": "%"}, {"measurement": "EC50", "setting": "[2]", "value": 1490, "unit": "nM"}, {"measurement": "EC50", "setting": "[3]", "value": 311, "unit": "nM"}, {"measurement": "EC50", "setting": "[4]", "value": 973, "unit": "nM"}, {"measurement": "ED50", "setting": "Mus musculus [5]", "value": 0.0163, "unit": "nmol"}, {"measurement": "Emax", "setting": "[6]", "value": 85.4, "unit": "%"}, {"measurement": "Emax", "setting": "[7]", "value": 69.8, "unit": "%"}, {"measurement": "Activity", "setting": "Mus musculus [8]", "value": "Dose-dependent effect"}, {"measurement": "ED50", "setting": "Mus musculus [8]", "value": 18.8, "unit": "pmol"}, {"measurement": "Time", "setting": "Mus musculus [9]", "value": 20, "unit": "min"}, {"measurement": "EC50", "setting": "Mu-type opioid receptor [10]", "value": 38.6, "unit": "nM"}, {"measurement": "Activity", "setting": "Mus musculus [11]", "value": "Active"}, {"measurement": "Activity", "setting": "Mus musculus [12]", "value": "Dose-dependent effect"}, {"measurement": "ED50", "setting": "Mus musculus [12]", "value": 103.4, "unit": "pmol"}, {"measurement": "Emax", "setting": "[13]", "value": 73.3, "unit": "%"}, {"measurement": "Activity", "setting": "Mus musculus [14]", "value": "Active"}, {"measurement": "Activity", "setting": "Mus musculus [15]", "value": "Dose-dependent effect"}, {"measurement": "ED50", "setting": "Mus musculus [15]", "value": 3.92, "unit": "pmol"}, {"measurement": "Activity", "setting": "Mus musculus [16]", "value": "Dose-dependent effect"}, {"measurement": "ED50", "setting": "Mus musculus [16]", "value": 26.6, "unit": "mg/kg"}, {"measurement": "EC50", "setting": "[17]", "value": 575, "unit": "nM"}, {"measurement": "half-life at 10 µM", "setting": "[18]", "value": 1.44, "unit": "h"}, {"measurement": "Activity", "setting": "Mus musculus [19]", "value": "Active"}, {"measurement": "Activity", "setting": "Mus musculus [20]", "value": "Active"}, {"measurement": "Activity", "setting": "[21]", "value": "Non-Toxic"}, {"measurement": "Activity", "setting": "Mus musculus [22]", "value": "inactive"}, {"measurement": "Time", "setting": "Mus musculus [23]", "value": ">60", "unit": "min"}, {"measurement": "Activity", "setting": "[24]", "value": "Non-Toxic"}, {"measurement": "Activity", "setting": "Mus musculus [25]", "value": "inactive"}, {"measurement": "Activity", "setting": "Mus musculus [26]", "value": "Active"}]}]}
